Most compounds without a hit are left out; they make up all but 9.6% or so of the library.
HCT116 PTEN-null = suppresses growth of cells with PTEN deletion. HCT116 PTEN-null viability, CellTiter-Glo, 60 h; hits give low values. AID 827. viability, % at 10 µM. 140,000 compounds, 1.2% hits;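 active = viability at or below a set limit, 4 SD under the median of all tested compounds, cut at about 3.7% in these data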;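 note: PTEN knockout HCT116 line with beta catenin targeted HCT116 as companion control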
TNAP inh hi DEA = blocks human TNAP under high phosphate acceptor concentration | P05186 | purified TNAP, CDP-star luminescence, 1 M DEA | inhibition, % at 20 µM | 200,000 compounds, 0.03% hits;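 active = over 50% inhibition of tissue-nonspecific alkaline phosphatase at 20 µM in the single-dose screen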;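 note: plate controls were DMSO wells for no effect and EDTA-quenched wells as full inhibition for full effect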
Target sequence (P05186 whole entry, looked up): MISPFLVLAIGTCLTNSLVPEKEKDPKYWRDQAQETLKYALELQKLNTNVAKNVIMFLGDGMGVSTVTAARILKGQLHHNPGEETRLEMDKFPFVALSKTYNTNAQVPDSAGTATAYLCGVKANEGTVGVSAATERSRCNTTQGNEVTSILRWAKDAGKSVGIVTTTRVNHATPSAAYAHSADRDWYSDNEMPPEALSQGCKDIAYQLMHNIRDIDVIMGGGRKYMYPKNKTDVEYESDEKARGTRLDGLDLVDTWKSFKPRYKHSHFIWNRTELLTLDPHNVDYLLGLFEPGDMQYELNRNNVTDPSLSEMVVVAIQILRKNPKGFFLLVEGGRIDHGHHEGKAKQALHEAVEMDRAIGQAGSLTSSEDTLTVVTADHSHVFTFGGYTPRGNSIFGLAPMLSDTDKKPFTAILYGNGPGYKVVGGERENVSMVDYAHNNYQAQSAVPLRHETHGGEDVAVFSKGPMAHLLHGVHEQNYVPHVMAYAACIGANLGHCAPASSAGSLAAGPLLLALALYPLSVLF
TNAP act hiacc = increases human TNAP activity under high phosphate acceptor concentration. purified TNAP, CDP-star luminescence, 1 M DEA, 30 min; hits give high values; 0 = EDTA background, 1 = DMSO-only activity. 200,000 tested, under 10 active. AID 1136. P05186. activation factor at 20 µM;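 active = activation factor at least 2 at 20 µM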
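Dosing: 20 µM single point. System: human TNAP. Amount: TNAP 1/800 final. Incubation: 30 min, room temperature. Read-out: TNAP activation factor scaled between EDTA and DMSO control wells. Signal: luminescence from CDP-star hydrolysis. Medium: 1 M DEA, pH 9.8, Mg2+, Zn2+. Control set: EDTA negative control, DMSO positive control.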
TNAP inh noacc = blocks human TNAP activity with no phosphate acceptor present | P05186 | purified TNAP, CDP-star luminescence, 30 min | inhibition, % at 20 µM | 200,000 compounds, 0.26% hits | AID 1012;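 active = tissue-nonspecific alkaline phosphatase inhibition above about 50% at 20 µM in the single-dose screen, limit read from the data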;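 note: 0% = DMSO negative control and 100% = EDTA positive control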
bCat KO growth = beta-catenin-lacking colon tumor cell growth suppression | HCT116 beta-catenin knockout viability, CellTiter-Glo, 60 h; hits give low values | 140,000 compounds, 1.5% hits | viability, % at 10 µM | AID 818;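 active = viability at or under a set limit, the compound median less 4 SD, cut at about 6% in these data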;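 note: 0% = Hyamine 1622 control at 20 µM and 100% = untreated cell control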
L major viab = Leishmania major promastigote growth inhibition; inhibition, % at 10 µM; AID 1063; 200,000 compounds, 9% hits; Leishmania major promastigotes, resazurin fluorescence viability; in the data active = inhibition above about 50%;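 note: promastigotes grown with compound for 44 hours at 28 °C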
An asterisk follows results filed as active; x = no result given.

SMILES	HCT116 PTEN-null	TNAP inh hi DEA	TNAP act hiacc	TNAP inh noacc	bCat KO growth	L major viab
COc1ccc(OCC(=O)Nc2cc(-c3nn(C)c(=O)c4ccccc34)ccc2OC)cc1	84	-2	1	-8	93	8
Cc1ccc(C2C3=C(CCCC3=O)Nc3c2c(C)nn3-c2ccccn2)o1 (stereo unspecified)	x	5	0.9	-3	x	22
CC(=O)Nc1ccc2nc(C)n(Cc3ccc(Cl)cc3)c(=O)c2c1	82	-4	1	-6	93	78*
O=Cc1ccc(-c2cc(Cl)ccc2Cl)[nH]1	x	0	1	-15	x	25
COC(=O)c1cc(NC(=O)CSC2=NCCS2)cc(C(=O)OC)c1	x	1	1	14	x	3
CCCCN(C)CCCNC(=O)c1cn(CC)c2ccc(S(=O)(=O)N3CCc4ccccc4C3)cc2c1=O	x	-3	1	-2	x	99*
COc1cc(C(=O)Nc2ccc(C)cc2)c(-n2cnnn2)cc1OC	x	-6	1.1	-13	x	-5
COc1cccc(/C=N/n2c(SC)nnc2-c2ccccc2)c1O	31	1	1	-8	39	-9
O=[N+]([O-])c1ccc(Sc2cccc3cccnc23)cc1	79	-2	1	-23	93	10
COC(=O)c1ccc(OCC(O)CN2C(=O)c3ccccc3S2(=O)=O)cc1 (stereo unspecified)	x	0	1	-2	x	-4
CCC(C)(C)c1ccc(OCCCC[n+]2ccc(C)cc2)c(C(C)(C)CC)c1	x	0	1	5	x	100*
O=C(Cc1c(F)cccc1Cl)Nc1ccccc1N1CCCCC1	x	-5	1.1	-10	x	-2
Cc1c(CN(C)C)c2c(n1Cc1ccccc1)C(=O)c1ccccc1-2	37	0	1	0	48	75*
CC(C)OCCCNC(=S)Nc1ccc(S(N)(=O)=O)cc1	93	-5	1.1	-11	80	-4
CCCCN(C)S(=O)(=O)c1ccc(C(=O)N=c2sc3cc(NC(C)=O)ccc3n2C)cc1	62	-2	1	-5	83	-4
CCOC(=O)c1cnc2ccc(OCC)cc2c1N1CCN(c2ccccc2)CC1	75	-2	1	-13	82	35
Cn1ccnc1Sc1cc(NCCCO)c([N+](=O)[O-])c2nonc12	x	2	1	5	x	-2
O=C(COc1ccc(Cl)cc1)NC1=NN(c2ccccc2)C(=O)C1	100	4	1	-2	93	-7
CCOc1nc2c(c(=O)n(C)c(=O)n2C)n1Cc1ccccc1Cl	74	-2	1	-6	71	0
Cc1ccc(C)c(NC(=O)c2cc(-c3cccnc3)nc3ccccc23)c1	x	-2	1	-12	x	8
N/C(=N\OC(=O)CCCOc1ccccc1)c1cccc([N+](=O)[O-])c1	x	-4	1	-11	x	-2
O=C(c1cc(NC(=O)C23CC4CC(CC(C4)C2)C3)cc(NC(=O)C23CC4CC(CC(C4)C2)C3)c1)N1CCCCC1	64	-15	1.1	-36	58	91*
CCOc1ccc(OCCCCNC(C)(C)C)cc1	x	-5	1	-3	x	98*
Cc1sc2nc(CSc3ccccc3)nc(N3CCC(C(N)=O)CC3)c2c1C	x	0	1	-4	x	70*
CCCc1nnc(NC(=O)OCC)s1	x	-4	1	19	x	-1
SMILES	HCT116 PTEN-null	TNAP inh hi DEA	TNAP act hiacc	TNAP inh noacc	bCat KO growth	L major viab
O=C(Nc1ccc(NC(=O)C2CCCCC2)nc1)c1ccccn1	x	-4	1	-4	x	71*
CCCCOc1ccc(/C=C/C(=O)Nc2ccc(C(N)=O)cc2)cc1	104	-6	1.1	-6	95	91*
COC(=O)c1ccc(Cl)c(NS(=O)(=O)c2ccc3c(c2)OCCO3)c1	34	-4	1	-13	39	80*
CC(N=C1CC(C)(C)CC(=O)/C1=C(/O)CCCN1C(=O)c2ccccc2C1=O)C(=O)O (stereo unspecified)	x	2	1	-5	x	-4
CC1CCc2c(sc3ncn(CC(=O)N4CCCCC4)c(=O)c23)C1 (stereo unspecified)	x	-6	1.1	-8	x	-3
Cc1ccnc(SCCn2c(N3CC(C)OC(C)C3)nc3c2c(=O)n(C)c(=O)n3C)n1 (stereo unspecified)	x	-1	1	-11	x	-2
Cc1cccc(C(=O)NC(=S)Nc2ccc(S(=O)(=O)N3CCN(C)CC3)cc2)c1	98	-4	1	26	85	38
CS(=O)Cc1cc(Sc2ccccc2)nc(-c2ccncc2)n1 (stereo unspecified)	x	-5	1.1	-10	x	-1
CCOC(=O)c1nn(-c2ccc(OC)cc2)c(=O)c2c(N)scc12	78	4	1	-4	68	0
CCc1ccc(-c2nc(SCC(=O)N3CCOCC3)n[nH]2)cc1	x	-6	1.1	31	x	-1
CC1CCCCC1NCc1cccc([N+](=O)[O-])c1 (stereo unspecified)	x	-2	1	0	x	83*
COc1ccccc1NS(=O)(=O)c1ccc(N2CCOCC2)c(NC(=O)c2ccco2)c1	x	-7	1.1	-13	x	69*
COc1ccc(NC(=O)CN2CCC(NC(=O)C3CCCCC3)CC2)cc1	102	-6	1.1	-13	101	70*
CC1CN(C2CCN(S(=O)(=O)c3ccccc3)CC2)CC(C)O1 (stereo unspecified)	98	4	1	-2	89	81*
Cc1ccc(N(CN2C(=O)c3ccccc3C2=O)C(=O)c2ccc([N+](=O)[O-])cc2[N+](=O)[O-])cc1	97	1	1	-15	95	4
COc1ccc(Cl)cc1N(CC(=O)N/N=C/c1ccc(OC(C)C)cc1)S(=O)(=O)c1ccc(C)c([N+](=O)[O-])c1	82	-2	1	-8	83	98*
O=C(Nc1nc(-c2cccs2)cs1)c1ccc(S(=O)(=O)N2CCCC2)cc1	22	-3	1	-4	31	77*
CCCNc1c(NC(C)=O)c(=O)oc2ccccc12	99	-2	1	-12	92	29
Cc1cc(Br)c2c(c1)/C(=C/C(=O)c1cccs1)C(=O)N2	x	1	1	-3	x	100*
C=CCNC(=O)CSc1nnc(-c2ccccc2Br)n1-c1cccc(C(F)(F)F)c1	89	-3	1	-7	84	79*
Cc1ccc(-c2csc3ncnc(SCC(N)=O)c23)cc1	x	-4	1	-3	x	-11
O=C(c1cccs1)C1CCCN(Cc2nc(Cc3ccccc3F)no2)C1 (stereo unspecified)	x	-7	1.1	-7	x	78*
COc1cccc(N2C(=O)CC(NNC(=O)c3cccs3)C2=O)c1 (stereo unspecified)	103	-4	1	-17	96	63*
COCCCNCCOCCOc1ccc(C)cc1Br	88	-3	1	-13	88	90*
Cc1cccc(CN2CCN(CCCc3ccccc3)CC2)c1	x	-3	1	-5	x	96*
O=C(NCC1CCCN(Cc2ccccc2F)C1)c1cccc(C(F)(F)F)c1 (stereo unspecified)	x	0	1	-2	x	61*
CC(=O)c1c(C)[nH]c(C(=O)CSc2nnc(-c3cccs3)n2Cc2ccccc2)c1C	82	-1	1	-3	85	78*
CCN1CCN(c2cc(C)c3cc(NC(=O)c4cncc(Br)c4)ccc3n2)CC1	1.2*	-4	1	8	1.0*	100*
O=C1C2C3C=CC(C3)C2C(=O)N1c1cccc(N2C(=O)C3C4C=CC(C4)C3C2=O)n1 (stereo unspecified)	109	-3	1	-8	91	-1
CC(C)c1ccccc1OCC(=O)NC1CCCc2ccccc21 (stereo unspecified)	33	-2	1	-1	35	5
